Test [1] deals with Kappa-type opioid receptor (Cavia porcellus) (UniProt P41144). Nature of the test: Dose ratio due to Antagonist Effect at a concentration of 100 nM by ethylketazocine, Opioid receptor kappa 1 in the guinea pig ileum longitudinal muscle myenteric plexus. The test is classed as functional, tissue-based. A digest of the protocol: (§1)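 Isolated guinea pig ileum myenteric plexus–longitudinal muscle and mouse vas deferens. Agonists were normorphine (μ) and ethylketazocine (κ) in both tissues, and (D-Ala2,D-Leu5)enkephalin (δ) in vas deferens. The shift in IC50 is given as dose ratio, mean ± SEM of three to five separate experiments.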

Test [2] concerns the target Kappa-type opioid receptor (Cavia porcellus, UniProt P41144). Nature of the test: (§2) Inhibitory binding constant in guinea pig brain homogenate was reported at Opioid receptor kappa 1 at temperature 25 degree Celsius labeled with (-)-[3H]immazocine (0.1 nM). The test is classed as tissue-based.
For the next test, the target named is Mu-type opioid receptor (Cavia porcellus, UniProt P97266). Nature of the test: Inhibitory binding constant in guinea pig brain homogenate was reported at mu site at a temperature 25 degree Centigrade labeled with [3H](D-Ala2-MePhe4,Gly-ol5)enkephalin(1 nM). Type of test: tissue-based.
For test [3], the target named is Mu-type opioid receptor (Cavia porcellus) (UniProt P97266). Nature of the test: Dose ratio due to Antagonist Effect at a concentration of 100 nM by normorphine, Opioid receptor mu 1 in the guinea pig ileum longitudinal muscle myenteric plexus. The test is classed as functional, tissue-based. A digest of the protocol:
as §1

Test [4] concerns the target Kappa-type opioid receptor (Mus musculus) (UniProt P33534). Nature of the test: Dose ratio due to Antagonist Effect at a concentration of 100 nM by ethylketazocine, Opioid receptor kappa 1 in mouse vas deferens. Type of test: functional. The procedure, abridged: as §1
The target in test [5] is Mu-type opioid receptor (Mus musculus) (UniProt P42866). Nature of the test: Dose ratio due to Antagonist Effect at a concentration of 100 nM by normorphine, Opioid receptor mu 1 in mouse vas deferens. Type of test: functional. A digest of the protocol:
as §1

Test [6] concerns the target Delta-type opioid receptor (Mus musculus) (UniProt P32300). Nature of the test: Dose ratio due to Antagonist Effect at a concentration of 1000 nM by (D-Ala2, D-Leu5)enkephalin, Opioid receptor delta 1 in mouse vas deferens. The test is classed as functional. The procedure, abridged:
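Isolated guinea pig ileum myenteric plexus–longitudinal muscle and mouse vas deferens. Agonists were normorphine (μ) and ethylketazocine (κ) in both tissues, and (D-Ala2,D-Leu5)enkephalin (δ) in vas deferens. […] The shift in IC50 is given as dose ratio, mean ± SEM of three to five separate experiments.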

For another test, the species on record is Mus musculus. Nature of the test: Agonist activity in the mouse vas deferens. The test is classed as functional. A digest of the protocol:
(§3)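 Isolated guinea pig ileum myenteric plexus–longitudinal muscle or mouse vas deferens preparations, run at 25 °C, testing opioid agonist potency.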

For the next test, the species on record is Cavia porcellus. Nature of the test: Agonist activity in the guinea pig ileum longitudinal muscle myenteric plexus. The test is classed as functional. The procedure, abridged:
as §3

For test [7], the target named is Mu-type opioid receptor (Cavia porcellus) (UniProt P97266). Nature of the test: Inhibitory binding constant in guinea pig brain homogenate was reported at mu site at a temperature 25 degree Celsius labeled with [3H](D-Ala2-MePhe4,Gly-ol5)enkephalin(1nM). The test is classed as tissue-based.
Test [8] has as its target Kappa-type opioid receptor (Cavia porcellus) (UniProt P41144). The description is as §2. The test is classed as tissue-based.

Sequence of Kappa-type opioid receptor (Cavia porcellus) (P41144 whole entry): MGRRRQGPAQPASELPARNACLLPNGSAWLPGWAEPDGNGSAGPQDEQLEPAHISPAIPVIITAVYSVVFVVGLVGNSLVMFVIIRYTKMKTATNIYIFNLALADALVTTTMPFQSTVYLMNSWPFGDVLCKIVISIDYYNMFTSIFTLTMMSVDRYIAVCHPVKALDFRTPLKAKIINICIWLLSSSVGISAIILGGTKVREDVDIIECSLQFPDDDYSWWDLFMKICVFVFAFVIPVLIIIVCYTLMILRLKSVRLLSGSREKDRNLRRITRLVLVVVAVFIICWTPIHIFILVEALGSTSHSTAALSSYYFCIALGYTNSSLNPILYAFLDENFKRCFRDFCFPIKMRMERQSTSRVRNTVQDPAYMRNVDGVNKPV
Sequence of Mu-type opioid receptor (Cavia porcellus) (P97266 whole entry): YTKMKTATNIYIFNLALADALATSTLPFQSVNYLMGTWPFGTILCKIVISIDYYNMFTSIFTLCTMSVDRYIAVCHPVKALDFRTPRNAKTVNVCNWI
Sequence of Delta-type opioid receptor (Mus musculus) (P32300 whole entry): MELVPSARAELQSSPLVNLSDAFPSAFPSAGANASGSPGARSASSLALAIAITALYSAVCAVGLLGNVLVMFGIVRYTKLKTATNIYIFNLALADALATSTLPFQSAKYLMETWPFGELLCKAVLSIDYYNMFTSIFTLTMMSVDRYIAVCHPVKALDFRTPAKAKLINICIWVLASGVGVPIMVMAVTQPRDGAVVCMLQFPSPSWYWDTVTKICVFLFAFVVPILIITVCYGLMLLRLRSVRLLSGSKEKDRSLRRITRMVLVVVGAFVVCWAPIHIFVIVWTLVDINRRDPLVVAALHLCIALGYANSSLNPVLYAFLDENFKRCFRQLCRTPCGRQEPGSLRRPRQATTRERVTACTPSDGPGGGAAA
Sequence of Mu-type opioid receptor (Mus musculus) (P42866 whole entry): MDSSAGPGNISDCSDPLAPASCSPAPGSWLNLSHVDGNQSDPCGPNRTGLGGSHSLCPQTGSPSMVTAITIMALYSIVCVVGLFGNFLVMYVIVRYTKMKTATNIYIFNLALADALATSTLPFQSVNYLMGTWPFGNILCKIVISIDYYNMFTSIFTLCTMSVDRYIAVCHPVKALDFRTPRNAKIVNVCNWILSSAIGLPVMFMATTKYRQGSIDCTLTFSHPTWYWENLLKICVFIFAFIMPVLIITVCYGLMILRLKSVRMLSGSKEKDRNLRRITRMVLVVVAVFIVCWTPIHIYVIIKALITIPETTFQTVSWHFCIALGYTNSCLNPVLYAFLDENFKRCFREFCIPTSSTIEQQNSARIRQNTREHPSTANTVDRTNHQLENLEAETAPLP
Sequence of Kappa-type opioid receptor (Mus musculus) (P33534 whole entry): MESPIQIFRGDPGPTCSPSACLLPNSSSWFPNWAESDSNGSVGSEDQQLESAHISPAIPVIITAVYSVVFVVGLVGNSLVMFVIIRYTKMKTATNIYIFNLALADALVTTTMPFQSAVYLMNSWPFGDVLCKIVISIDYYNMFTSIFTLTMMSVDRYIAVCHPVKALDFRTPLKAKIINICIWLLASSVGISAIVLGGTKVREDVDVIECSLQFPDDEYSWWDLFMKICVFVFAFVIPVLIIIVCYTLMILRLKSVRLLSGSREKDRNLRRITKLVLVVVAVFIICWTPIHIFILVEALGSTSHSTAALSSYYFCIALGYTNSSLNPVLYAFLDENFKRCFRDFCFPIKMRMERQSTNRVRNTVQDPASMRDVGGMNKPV
Sequence of Kappa-type opioid receptor (P41144 whole entry): as the sequence (P41144 whole entry) above
Sequence of Mu-type opioid receptor (P97266 whole entry): as the sequence (P97266 whole entry) above

As to `O=C1c2ccc(O)c3c2C24CCN(CC5CC5)C1[C@]2(O)CCC(=O)[C@@H]4O3` (stereo partly drawn) [KETONALTREXONE], the Dose ratio in test [1] came out at 1.58; in [3], 1.84; in [4] it was 0.93; in test [5], 0.57; in test [6] it was 0.71. Besides, the inhibition constant Ki was 102 nM in test [2] and 31.1 nM on Mu-type opioid receptor.
`CN1CCC23c4c5ccc(O)c4O[C@H]2C(=O)CC[C@@]3(O)C1C5=O` (stereo partly drawn) [KETOXYMORPHONE]: the IC50 in the test listed under Mus musculus and in the test listed under Cavia porcellus was > 1000 nM in each case. Moreover, the inhibition in test [7] came out at 19%; in test [8] it was 17%.
As to `CN1CC[C@]23c4c5ccc(O)c4O[C@H]2C(=O)CC[C@@]3(O)[C@H]1C5` [OXYMORPHONE], the half-maximal inhibitory concentration (IC50) in the test listed under Mus musculus came out at 77 nM; in the test listed under Cavia porcellus it was 24 nM.

(Values after ChEMBL document CHEMBL1122908, “10-Ketonaltrexone and 10-ketooxymorphone” (J Med Chem, 1985).)
